ChEMBL document CHEMBL1156735, “Might adrenergic alpha2C-agonists/alpha2A-antagonists become novel therapeutic tools for pain treatment with morphine?” (J Med Chem, 2009)

What was measured:
[1] = biological target: T1, Alpha-2C adrenergic receptor (Homo sapiens) (UniProt P18825); experiment: Intrinsic activity at human Alpha-2C adrenoceptor expressed in CHO cells assessed as extracellular acidification by cytosensor microphysiometry relative to noradrenaline; format: cell-based
T1 sequence (whole entry): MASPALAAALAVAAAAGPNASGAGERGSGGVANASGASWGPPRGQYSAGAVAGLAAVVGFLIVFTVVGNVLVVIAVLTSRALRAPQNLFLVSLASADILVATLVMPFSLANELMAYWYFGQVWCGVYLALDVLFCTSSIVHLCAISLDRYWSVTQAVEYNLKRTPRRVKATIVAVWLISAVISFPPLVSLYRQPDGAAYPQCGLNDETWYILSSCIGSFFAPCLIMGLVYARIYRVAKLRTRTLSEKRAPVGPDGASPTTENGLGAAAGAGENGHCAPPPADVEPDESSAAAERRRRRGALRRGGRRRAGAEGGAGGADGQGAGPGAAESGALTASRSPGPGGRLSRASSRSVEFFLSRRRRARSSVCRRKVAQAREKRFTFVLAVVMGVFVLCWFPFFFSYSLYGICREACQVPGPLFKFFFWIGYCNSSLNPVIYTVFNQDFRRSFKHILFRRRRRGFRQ
Outline: (§1)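 Cytosensor microphysiometry on the same CHO cell lines expressing individual human α2-AR subtypes. pEC50, pKb and intrinsic activity were derived, with ia expressed as a fraction of full agonist (-)-noradrenaline (taken as 1). ia <0.3 was scored not active. Values are mean ± SEM of three to six separate experiments.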

[2] = biological target: T2, Alpha-2B adrenergic receptor (Homo sapiens) (UniProt P18089); experiment: Intrinsic activity at human alpha2B adrenoceptor expressed in CHO cells assessed as extracellular acidification by cytosensor microphysiometry relative to noradrenaline; format: cell-based; outline: as §1
T2 sequence (whole entry): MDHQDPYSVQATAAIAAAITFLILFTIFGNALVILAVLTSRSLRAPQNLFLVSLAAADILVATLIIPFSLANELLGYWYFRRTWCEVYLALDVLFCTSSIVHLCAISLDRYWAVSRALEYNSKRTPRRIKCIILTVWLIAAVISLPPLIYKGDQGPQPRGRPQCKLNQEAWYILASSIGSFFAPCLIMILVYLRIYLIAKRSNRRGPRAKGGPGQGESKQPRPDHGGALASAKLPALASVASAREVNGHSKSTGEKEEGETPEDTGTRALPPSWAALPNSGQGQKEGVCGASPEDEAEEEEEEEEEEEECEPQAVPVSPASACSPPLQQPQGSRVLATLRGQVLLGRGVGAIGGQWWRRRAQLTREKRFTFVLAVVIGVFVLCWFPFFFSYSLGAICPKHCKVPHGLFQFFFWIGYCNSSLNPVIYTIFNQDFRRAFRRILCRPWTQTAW

[3] = biological target: T3, Alpha-2A adrenergic receptor (Homo sapiens, UniProt P08913); experiment: Displacement of [3H]RX821002 from human alpha2A adrenoceptor expressed in CHO cell membrane after 30 mins by liquid scintillation counting; format: cell membranes
T3 sequence (P08913 whole entry): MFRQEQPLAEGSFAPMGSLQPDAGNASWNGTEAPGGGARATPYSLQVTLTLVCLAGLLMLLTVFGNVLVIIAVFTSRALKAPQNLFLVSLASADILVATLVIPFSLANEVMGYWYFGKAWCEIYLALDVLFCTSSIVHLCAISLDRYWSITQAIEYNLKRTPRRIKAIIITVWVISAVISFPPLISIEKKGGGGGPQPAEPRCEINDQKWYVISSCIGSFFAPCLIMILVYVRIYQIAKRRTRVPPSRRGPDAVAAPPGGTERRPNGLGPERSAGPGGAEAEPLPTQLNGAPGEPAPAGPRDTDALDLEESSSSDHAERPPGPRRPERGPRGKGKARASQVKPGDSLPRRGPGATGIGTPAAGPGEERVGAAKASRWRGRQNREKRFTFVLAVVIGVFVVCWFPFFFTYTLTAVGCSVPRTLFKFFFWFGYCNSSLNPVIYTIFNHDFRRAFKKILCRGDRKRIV
Outline: (§2)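 Competition binding against [3H]RX 821002 on membrane preparations from CHO cells, each line expressing one human α2-AR subtype (α2A, α2B or α2C); affinities reported as pKi.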

[4] = biological target: T4, Alpha-2C adrenergic receptor (Homo sapiens, UniProt P18825); experiment: Displacement of [3H]RX821002 from human Alpha-2C adrenoceptor expressed in CHO cell membrane after 30 mins by liquid scintillation counting; format: cell membranes; outline: as §2
T4 sequence (P18825 whole entry): T1 sequence (whole entry)

[5] = biological target: T5, Alpha-2B adrenergic receptor (Homo sapiens, UniProt P18089); experiment: Agonist activity at human alpha2B adrenoceptor expressed in CHO cells assessed as extracellular acidification by cytosensor microphysiometry; format: functional, cell-based; outline: as §1
T5 sequence (P18089 whole entry): T2 sequence (whole entry)

[6] = biological target: T4, Alpha-2C adrenergic receptor; experiment: Agonist activity at human Alpha-2C adrenoceptor expressed in CHO cells assessed as extracellular acidification by cytosensor microphysiometry; format: functional, cell-based; outline: as §1
[7] = biological target: T5, Alpha-2B adrenergic receptor; experiment: Displacement of [3H]RX821002 from human alpha2B adrenoceptor expressed in CHO cell membrane after 30 mins by liquid scintillation counting; format: cell membranes; outline: as §2
[8] = biological target: T6, Alpha-2A adrenergic receptor (Homo sapiens) (UniProt P08913); experiment: Antagonist activity at human alpha2A adrenoceptor expressed in CHO cells assessed as extracellular acidification by cytosensor microphysiometry; format: functional, cell-based; outline: as §1
T6 sequence (whole entry): T3 sequence (P08913 whole entry)

Row | Structure (SMILES) | Intrinsic activity [1] | Intrinsic activity [2] | Ki [3] | Ki [4] | EC50 [5] | EC50 [6] | Ki [7] | pKb [8]
1 | NC[C@H](O)c1ccc(O)c(O)c1 | 1 | 1 |  |  |  |  |  | 
2 | c1ccc(C2CC2)c(OCC2=NCCN2)c1 [CIRAZOLINE] | 0.8 | 1 | 58.9 nM | 550 nM | 1000 nM | 398 nM | 525 nM | 6.4
